# Assays:
# [1] = biological target: T1, Replicase polyprotein 1ab (Severe acute respiratory syndrome coronavirus 2, UniProt P0DTD1); assay: (§1) Inhibition of SARS-CoV-2 RdRp transfected in human HEK293T cells cotransfected with Cov-Gluc by Gaussia luciferase reporter gene method; assay type: cell-based
# In short: (§2)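 HEK293T cells were co-transfected with CoV-Gluc reporter plus C-terminally flag-tagged codon-optimized nsp12, nsp7 and nsp8 plasmids (1:10:30:30). After 12 h, cells were re-seeded in 96-well plates at 10^4/well and treated with serially diluted compound. Gaussia luciferase activity in supernatants gave dose-response IC50. Triplicate assays, mean ± SD.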
# HEK-293T = assay: (§3) Cytotoxicity against human HEK293T cells assessed as reduction in cell viability incubated for 24 hrs by CCK8 assay; assay type: cell-based; conditions: hek-293t, 24 h
# In short: (§4)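 HEK293T cells in 96-well plates were exposed to compound at 0.78–100 μM for 24 h. CCK-8 reagent was then added for 1 h at 37 °C and OD450 read. Viability was normalised to DMSO-only cells to give CC50. Triplicate assays, mean ± SD.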
# [2] = as §3; assay type: cell-based, HEK-293T; conditions: HEK293T cells; in short: as §4
# [3] = biological target: Replicase polyprotein 1ab (Severe acute respiratory syndrome coronavirus 2) (UniProt P0DTD1); assay: Inhibition of SARS-CoV-2 RdRp transfected in HEK293T cells cotransfected with CoV-Gluc assessed as decrease in plus and minus strand-Gluc RNA levels incubated for 24 hrs by qRT-PCR analysis; assay type: cell-based; conditions: dose 5-10 µM
# In short: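 HEK293T cells were transfected with CoV-Gluc, nsp12, nsp7 and nsp8 plasmids (1:10:30:30). At 6 h post-transfection, medium was replaced with fresh medium containing compound, and cells were cultured a further 24 h. Total cellular RNA was extracted and CoV-Gluc RNA quantified by real-time qRT-PCR.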
# [4] = biological target: Replicase polyprotein 1ab (Severe acute respiratory syndrome coronavirus 2) (UniProt P0DTD1); assay: as §1; assay type: cell-based; in short: as §2
# [5] = biological target: T1, Replicase polyprotein 1ab; assay: Inhibition of SARS-CoV-2 RdRp transfected in human HEK293T cells cotransfected nsp12; assay type: cell-based; in short: as §2
# [6] = biological target: T1, Replicase polyprotein 1ab; assay: Inhibition of SARS-CoV-2 RdRp transfected in human HEK293T cells cotransfected nsp12 along with nsp14 and nsp10; assay type: cell-based
# In short: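 HEK293T cell-based Gaussia luciferase RdRp reporter assay. Cells were co-transfected with CoV-Gluc, nsp12, nsp7, nsp8, nsp10 and nsp14 plasmids (1:10:30:30:25:25) so that the nsp14/nsp10 exoribonuclease was present. Gluc activity was measured after compound treatment.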
# HEK293T = assay: Ratio of IC50 for inhibition of SARS-CoV-2 RdRp transfected in human HEK293T cells cotransfected nsp12 along with nsp14/nsp10 to IC50 for inhibition of SARS-CoV-2 RdRp transfected in human HEK293T cells cotransfected with nsp12; assay type: cell-based; conditions: Severe acute respiratory syndrome coronavirus 2
# Human coronavirus OC43 = assay: Antiviral activity against HCoV-OC43 infected in HCT-8 cells assessed as reduction in viral replication treated 1 hr post infection and measured after 120 hrs post infection by MTS cell proliferation colorimetric assay; assay type: functional, cell-based
# In short: (§5)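 HCT-8 cells infected with HCoV-OC43 at MOI 0.1, and LLC-MK2 cells infected with HCoV-NL63 strain Amsterdam I at MOI 0.01. Serial compound dilutions were added 1 h post-infection in 2% FBS. Incubation was 120 h at 33 °C in 5% CO2. MTS reagent was then added for 3 h at 37 °C and absorbance read at 490 nm.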
# [7] = Antiviral activity against HCoV-NL63 infected in LLC-MK2 cells assessed as reduction in viral replication treated 1 hr post infection and measured after 120 hrs post infection by MTS cell proliferation colorimetric assay; assay type: functional, cell-based; conditions: Human coronavirus NL63, LLC-MK2; in short: as §5
smiles,measurement,setting,value
CN(C)CCOc1ccc(CNC(=O)CSc2c[nH]c3ccccc23)cc1,IC50,[1]; read-out: IC50,9.08 µM
same,CC50,HEK-293T,> 100 µM
Cn1cc(SCC(=O)N(Cc2ccccc2)Cc2ccccc2)c2ccccc21,IC50,[1]; read-out: IC50,12.3 µM
same,CC50,HEK-293T,91.2 µM
O=C(CSc1c[nH]c2ccccc12)NCc1ccccc1,IC50,[1]; read-out: IC50,6.81 µM
same,CC50,HEK-293T,> 100 µM
O=C(CSc1c[nH]c2ccc(Br)cc12)NCc1ccc(Cl)c(Cl)c1,IC50,[1]; read-out: IC50,9.77 µM
same,CC50,HEK-293T,> 100 µM
CN(Cc1ccccc1)C(=O)CSc1c[nH]c2c(Br)cccc12,IC50,[1]; read-out: IC50,20.9 µM
same,CC50,HEK-293T,52.5 µM
CCC(CC)COC(=O)[C@H](C)N[P@](=O)(OC[C@H]1O[C@@](C#N)(c2ccc3c(N)ncnn23)[C@H](O)[C@@H]1O)Oc1ccccc1,CC50 at 24 h,[2],> 100 µM
same,inhibition,[3],Dose-Dependent Effect
CCOc1ccccc1CN(OC)C(=O)CSc1c[nH]c2cccc(Br)c12,inhibition,[4],Dose-Dependent Effect
same,CC50,HEK-293T,> 100 µM
same,inhibition,[3],Dose-Dependent Effect
same,IC50,[5],1.11 µM
same,IC50,[6],1.89 µM
same,Ratio IC50,HEK293T,1.7
same,Activity,Human coronavirus OC43,Dose-Dependent Effect
same,IC50,[7],> 50 µM
COc1ccccc1CN(C)C(=O)CSc1c[nH]c2ccccc12,IC50,[1]; read-out: IC50,7.64 µM
same,CC50,HEK-293T,> 100 µM
O=C(CSc1c[nH]c2ccccc12)N(Cc1ccccc1)Cc1ccccc1,inhibition,[4],Dose-Dependent Effect
same,CC50,HEK-293T,> 100 µM
same,inhibition,[3],Dose-Dependent Effect
same,IC50,[5],3.35 µM
same,IC50,[6],4.01 µM
same,Ratio IC50,HEK293T,1.2
COc1ccccc1CNC(=O)CSc1cn(C)c2ccccc12,IC50,[1]; read-out: IC50,9.82 µM
same,CC50,HEK-293T,> 100 µM
CN(Cc1ccccc1)C(=O)CSc1c[nH]c2cccc(Br)c12,IC50,[1]; read-out: IC50,4.73 µM
same,CC50,HEK-293T,25.1 µM
Cn1cc(SCC(=O)NCc2ccccc2)c2ccccc21,IC50,[1]; read-out: IC50,26.9 µM
same,CC50,HEK-293T,95.5 µM
C[C@@H](NC(=O)CSc1c[nH]c2ccccc12)c1ccccc1,IC50,[1]; read-out: IC50,6.68 µM
same,CC50,HEK-293T,> 100 µM
COc1ccccc1CNC(=O)CSc1c[nH]c2c(-c3ccccc3)cccc12,inhibition,[4],Dose-Dependent Effect
same,CC50,HEK-293T,95.5 µM
same,inhibition,[3],Dose-Dependent Effect
same,IC50,[5],1.65 µM
same,IC50,[6],2.18 µM
same,Ratio IC50,HEK293T,1.32
O=C(CSc1c[nH]c2c(Br)cccc12)NCc1ccc(Cl)c(Cl)c1,IC50,[1]; read-out: IC50,4.55 µM
same,CC50,HEK-293T,> 100 µM
O=C(CSc1c[nH]c2cccc(Br)c12)N(Cc1ccccc1)Cc1ccccc1,inhibition,[4],Dose-Dependent Effect
same,CC50,HEK-293T,25.7 µM
same,inhibition,[3],Dose-Dependent Effect
same,IC50,[5],3.76 µM
same,IC50,[6],3.85 µM
same,Ratio IC50,HEK293T,1.02
COc1ccccc1CNC(=O)CSc1c[nH]c2c(Br)cccc12,IC50,[1]; read-out: IC50,7.08 µM
same,CC50,HEK-293T,72.4 µM
Cn1cc(SCC(=O)NCc2ccc(C(F)(F)F)cc2)c2ccccc21,IC50,[1]; hek293t,Not Active
same,CC50,HEK-293T,> 100 µM
CN(Cc1ccccc1)C(=O)CSc1c[nH]c2ccccc12,inhibition,[4],Dose-Dependent Effect
same,CC50,HEK-293T,> 100 µM
same,inhibition,[3],Dose-Dependent Effect
same,IC50,[5],4.55 µM
same,IC50,[6],5.37 µM
same,Ratio IC50,HEK293T,1.18
O=C(CSc1c[nH]c2c(Br)cccc12)N(Cc1ccccc1)Cc1ccccc1,IC50,[1]; read-out: IC50,7.08 µM
same,CC50,HEK-293T,> 100 µM
O=C(CSc1c[nH]c2cc(Br)ccc12)NCc1ccc(Cl)c(Cl)c1,IC50,[1]; read-out: IC50,8.71 µM
same,CC50,HEK-293T,67.6 µM
COc1ccccc1CNC(=O)CSc1c[nH]c2cccc(Br)c12,IC50,[1]; read-out: IC50,8.71 µM
same,CC50,HEK-293T,> 100 µM
Cn1cc(SCC(=O)NCc2ccc(Cl)c(Cl)c2)c2ccccc21,IC50,[1]; read-out: IC50,7.5 µM
same,CC50,HEK-293T,> 100 µM
CN(C)CCOc1ccc(CNC(=O)CSc2cn(C)c3ccccc23)cc1,IC50,[1]; read-out: IC50,8.91 µM
same,CC50,HEK-293T,> 100 µM
O=C(CSc1c[nH]c2cccc(Br)c12)NCc1ccc(Cl)c(Cl)c1,IC50,[1]; read-out: IC50,7.21 µM
same,CC50,HEK-293T,> 100 µM
O=C(CSc1c[nH]c2ccccc12)NCc1ccc(C(F)(F)F)cc1,IC50,[1]; read-out: IC50,7.94 µM
same,CC50,HEK-293T,> 100 µM
COc1ccccc1CNC(=O)CSc1c[nH]c2ccc(Br)cc12,IC50,[1]; read-out: IC50,10.7 µM
same,CC50,HEK-293T,> 100 µM
COc1ccccc1CNC(=O)CSc1c[nH]c2cc(Br)ccc12,IC50,[1]; read-out: IC50,10 µM
same,CC50,HEK-293T,> 100 µM

# Source: ChEMBL document CHEMBL4831483, “Discovery and optimization of 2-((1H-indol-3-yl)thio)-N-benzyl-acetamides as novel SARS-CoV-2 RdRp inhibitors” (Eur J Med Chem, 2021)
